The values below come from ChEMBL document CHEMBL4014350, “Alkoxyurea-Based Histone Deacetylase Inhibitors Increase Cisplatin Potency in Chemoresistant Cancer Cell Lines” (J Med Chem, 2017).

One assay relates to A2780. The assay is described as follows: Antiproliferative activity against human A2780 cells measured after 72 hrs by MTT assay. In kind it is functional, cell-based. Conditions: A2780, 72 h.
Assay [1] has as its system CAL-27. The experiment in a line: Antiproliferative activity against human CAL27 cells measured after 72 hrs by MTT assay. In kind it is functional, cell-based. As to conditions: CAL-27, 72 h. On the technique in general: Tetrazolium assays rely on reduction of a dye to a coloured formazan, in cell work by metabolically active cells.
Another assay relates to A2780cisR. The assay is described as follows: Antiproliferative activity against human A2780cisR cells measured after 72 hrs by MTT assay. It counts as functional, cell-based.
Assay [2] is described as follows: Antiproliferative activity against human Cal27CisR cells measured after 72 hrs by MTT assay. In kind it is functional, cell-based.
A short description of assay [3]: Inhibition of HDAC in human A2780 cells using Boc-Lys(epsilon-Ac)-AMC as substrate preincubated for 18 hrs followed by substrate addition measured after 3 hrs by fluorescence assay. In kind it is cell-based.
The nature of assay [4]: Inhibition of HDAC in human CAL27 cells using Boc-Lys(epsilon-Ac)-AMC as substrate preincubated for 18 hrs followed by substrate addition measured after 3 hrs by fluorescence assay. It counts as cell-based. Conditions: CAL-27.
The nature of assay [5]: Inhibition of HDAC in human A2780CisR cells using Boc-Lys(epsilon-Ac)-AMC as substrate preincubated for 18 hrs followed by substrate addition measured after 3 hrs by fluorescence assay. In kind it is cell-based.
The nature of assay [6]: Inhibition of HDAC in human Cal27CisR cells using Boc-Lys(epsilon-Ac)-AMC as substrate preincubated for 18 hrs followed by substrate addition measured after 3 hrs by fluorescence assay. It counts as cell-based.
The species named for the next assay is Homo sapiens. The experiment in a line: Selectivity ratio of IC50 for HDAC in human A2780 cells to IC50 for HDAC in human A2780CisR cells. It counts as cell-based.
Another assay deals with Histone deacetylase 1 (Homo sapiens, UniProt Q13547). The assay is described as follows: Inhibition of recombinant full length human C-terminal FLAG/His-tagged HDAC1 expressed in baculovirus infected sf9 cells using Z-(Ac)Lys-AMC as substrate measured after 90 mins by fluorescence assay.
Sequence of Histone deacetylase 1 (Q13547 whole entry): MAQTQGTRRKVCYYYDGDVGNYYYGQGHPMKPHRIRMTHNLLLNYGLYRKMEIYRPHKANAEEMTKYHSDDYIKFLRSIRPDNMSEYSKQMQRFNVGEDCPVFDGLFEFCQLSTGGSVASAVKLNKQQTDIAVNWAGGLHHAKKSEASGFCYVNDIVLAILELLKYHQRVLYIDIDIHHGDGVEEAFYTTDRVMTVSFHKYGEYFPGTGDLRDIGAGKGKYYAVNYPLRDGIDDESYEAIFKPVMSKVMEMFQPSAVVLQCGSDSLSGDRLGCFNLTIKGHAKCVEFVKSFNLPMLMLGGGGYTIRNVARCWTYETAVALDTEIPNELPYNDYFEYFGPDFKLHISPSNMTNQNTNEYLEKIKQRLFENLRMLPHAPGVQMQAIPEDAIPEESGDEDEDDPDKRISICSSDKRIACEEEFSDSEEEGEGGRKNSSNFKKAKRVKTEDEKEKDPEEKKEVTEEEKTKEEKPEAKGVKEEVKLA
For assay [7], the target named is T1, Protein deacetylase HDAC6 (Homo sapiens, UniProt Q9UBN7).
T1 sequence (Q9UBN7 whole entry): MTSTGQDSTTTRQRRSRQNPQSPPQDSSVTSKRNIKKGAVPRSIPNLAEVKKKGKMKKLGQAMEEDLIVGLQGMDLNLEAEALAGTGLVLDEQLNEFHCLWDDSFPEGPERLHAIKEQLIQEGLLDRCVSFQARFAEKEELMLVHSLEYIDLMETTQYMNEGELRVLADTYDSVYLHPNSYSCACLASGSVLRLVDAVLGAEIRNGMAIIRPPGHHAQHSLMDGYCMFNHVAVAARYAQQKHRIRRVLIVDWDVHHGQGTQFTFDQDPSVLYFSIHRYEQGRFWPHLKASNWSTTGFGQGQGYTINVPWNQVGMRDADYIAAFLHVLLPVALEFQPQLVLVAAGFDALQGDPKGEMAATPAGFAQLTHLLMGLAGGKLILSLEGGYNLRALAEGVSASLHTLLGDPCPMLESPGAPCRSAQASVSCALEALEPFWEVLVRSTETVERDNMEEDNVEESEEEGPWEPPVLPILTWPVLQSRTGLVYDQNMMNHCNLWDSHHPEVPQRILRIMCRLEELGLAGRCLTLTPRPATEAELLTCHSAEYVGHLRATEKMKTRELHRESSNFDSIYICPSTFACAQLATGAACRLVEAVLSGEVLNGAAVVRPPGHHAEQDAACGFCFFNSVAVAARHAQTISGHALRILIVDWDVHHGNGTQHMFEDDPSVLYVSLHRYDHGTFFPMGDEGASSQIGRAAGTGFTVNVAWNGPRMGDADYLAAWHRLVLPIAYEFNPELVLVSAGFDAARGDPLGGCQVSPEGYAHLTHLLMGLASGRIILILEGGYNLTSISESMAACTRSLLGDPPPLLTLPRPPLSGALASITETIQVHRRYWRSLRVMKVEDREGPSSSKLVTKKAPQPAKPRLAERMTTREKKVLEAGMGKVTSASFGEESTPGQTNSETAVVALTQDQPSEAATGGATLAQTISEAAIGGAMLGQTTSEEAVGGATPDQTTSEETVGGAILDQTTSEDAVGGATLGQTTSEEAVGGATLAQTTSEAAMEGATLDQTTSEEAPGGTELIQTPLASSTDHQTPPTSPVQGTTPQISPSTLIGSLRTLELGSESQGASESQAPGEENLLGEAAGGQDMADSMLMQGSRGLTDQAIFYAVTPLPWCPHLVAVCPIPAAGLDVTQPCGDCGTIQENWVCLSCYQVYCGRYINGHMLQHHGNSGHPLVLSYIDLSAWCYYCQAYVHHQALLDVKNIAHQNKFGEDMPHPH
The experiment in a line: Inhibition of full length human recombinant N-terminal GST-tagged HDAC6 expressed in baculovirus infected sf9 cells Z-(Ac)Lys-AMC as substrate measured after 90 mins by fluorescence assay.

In the next assay the target is T2, Histone deacetylase 8 (Homo sapiens, UniProt Q9BY41).
T2 sequence (Q9BY41 whole entry): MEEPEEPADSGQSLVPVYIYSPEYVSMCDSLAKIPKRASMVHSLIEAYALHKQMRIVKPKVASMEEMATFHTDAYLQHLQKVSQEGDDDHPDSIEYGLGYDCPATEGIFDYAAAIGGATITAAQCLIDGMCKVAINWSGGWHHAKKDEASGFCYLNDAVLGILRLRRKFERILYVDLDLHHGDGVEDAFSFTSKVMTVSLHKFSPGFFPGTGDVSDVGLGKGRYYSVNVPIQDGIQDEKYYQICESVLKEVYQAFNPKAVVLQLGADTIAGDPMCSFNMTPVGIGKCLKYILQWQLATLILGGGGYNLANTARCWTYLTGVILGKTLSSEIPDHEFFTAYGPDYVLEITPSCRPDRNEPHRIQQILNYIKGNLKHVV
The assay is described as follows: Inhibition of human HDAC8 using Z-L-Lys(epsilon-trifluoroacetyl)-AMC as substrate measured after 90 mins by fluorescence assay.

Another assay has as its target Histone deacetylase 4 (Homo sapiens, UniProt P56524). The experiment in a line: Inhibition of recombinant human N-terminal GST-tagged/C-terminal His-tagged HDAC4 expressed in insect cells using Boc-K(Ac)-AMC as substrate by fluorescence assay.
In assay [8] the test system is CAL-27. The assay is described as follows: Potentiation of cisplatin-induced cytotoxicity against human CAL27 cells assessed as decrease in cell viability at 10 uM preincubated for 48 hrs followed by cisplatin treatment measured after 72 hrs by MTT assay relative to cisplatin alone. It counts as functional. In short, it runs like this:
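Cells were preincubated 48 h with HDAC inhibitor, then cisplatin was added over a concentration range for 72 h, with MTT read-out. Shift factor is cisplatin-alone IC50 divided by combination IC50. Data are mean ± SEM of pooled data from at least three independent experiments, each in triplicate. Significance was by t test (p < 0.05).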

Sequence of Histone deacetylase 4 (P56524 whole entry): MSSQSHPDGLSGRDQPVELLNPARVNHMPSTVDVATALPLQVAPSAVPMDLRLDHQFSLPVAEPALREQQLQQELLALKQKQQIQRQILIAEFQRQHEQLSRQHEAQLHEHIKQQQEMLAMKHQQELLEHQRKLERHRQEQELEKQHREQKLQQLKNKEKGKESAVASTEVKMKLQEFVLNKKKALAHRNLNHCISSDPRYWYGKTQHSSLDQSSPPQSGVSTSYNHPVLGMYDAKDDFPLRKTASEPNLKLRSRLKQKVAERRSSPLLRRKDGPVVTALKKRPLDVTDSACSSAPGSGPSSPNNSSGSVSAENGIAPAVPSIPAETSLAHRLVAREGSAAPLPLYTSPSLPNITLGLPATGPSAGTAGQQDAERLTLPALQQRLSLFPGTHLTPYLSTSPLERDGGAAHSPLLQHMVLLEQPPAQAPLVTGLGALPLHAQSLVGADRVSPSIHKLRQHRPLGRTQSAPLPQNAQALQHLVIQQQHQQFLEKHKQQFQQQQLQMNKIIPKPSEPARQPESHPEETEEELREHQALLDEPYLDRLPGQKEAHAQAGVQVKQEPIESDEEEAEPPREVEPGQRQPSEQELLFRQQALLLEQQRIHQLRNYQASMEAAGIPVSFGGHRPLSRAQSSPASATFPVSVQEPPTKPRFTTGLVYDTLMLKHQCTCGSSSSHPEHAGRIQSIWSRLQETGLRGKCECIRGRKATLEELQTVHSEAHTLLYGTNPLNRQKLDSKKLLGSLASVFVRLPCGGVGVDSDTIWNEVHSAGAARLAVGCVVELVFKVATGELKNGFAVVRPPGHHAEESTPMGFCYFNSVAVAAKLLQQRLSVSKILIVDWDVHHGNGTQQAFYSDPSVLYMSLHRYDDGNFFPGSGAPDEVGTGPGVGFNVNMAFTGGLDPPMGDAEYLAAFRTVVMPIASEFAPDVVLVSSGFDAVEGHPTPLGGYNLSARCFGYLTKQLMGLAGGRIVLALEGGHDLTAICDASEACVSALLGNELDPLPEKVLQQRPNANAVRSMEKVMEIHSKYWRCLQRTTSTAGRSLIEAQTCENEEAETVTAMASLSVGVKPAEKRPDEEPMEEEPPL

Broadly, the IC50 is the concentration at which inhibition is half-maximal. Regarding `O=C(CCCCCONC(=O)Nc1cccc2cccnc12)NO`, the 50% inhibitory concentration (IC50) in the assay with A2780 was 3000 nM; in the assay on CAL-27 [1], 1100 nM; in the assay on A2780cisR it was 1000 nM; in assay [2] it was 2200 nM; in [3] it was 2100 nM; in assay [4], 900 nM. The 50% inhibitory concentration (IC50) in [5] and in [6] was 900 nM throughout. Besides, the Ratio IC50 in the assay filed under Homo sapiens is 2 to 3.4.

For `O=C(CCCCCCC(=O)Nc1ccccc1)NO` [VORINOSTAT], the IC50 in assay [3] is 1680 nM.

On to `O=C(CCCCCONC(=O)Nc1cccc2ccccc12)NO`, for which the half-inhibitory concentration (IC50) in the assay with CAL-27 [1] is 1600 nM; with A2780cisR it was 7900 nM; in assay [2], 3900 nM; in assay [3], 1100 nM; in [4] it was 1100 nM; in [5] it was 900 nM. For the same molecule, inhibition in [6] was half-maximal at 1000 nM (IC50).

As for `Cc1ccc2cccc(NC(=O)NOCCCCCC(=O)NO)c2n1`, the half-maximal inhibitory concentration (IC50) with A2780 was 4300 nM; with CAL-27 [1] it was 2200 nM; with A2780cisR, 1300 nM; in assay [2], 4700 nM; in assay [3], 3300 nM; in [4], 3400 nM. The IC50 in assay [5] amounted to 1700 nM; in [6], 2800 nM. Besides, in the assay filed under Homo sapiens, the Ratio IC50 is 2 to 3.4.

As to `O=C(CCCCCONC(=O)Nc1ccc2ncccc2c1)NO`, the 50% inhibitory concentration (IC50) in the assay on A2780 is 27300 nM; in the assay with CAL-27 [1], 5800 nM; with A2780cisR, 10500 nM; in assay [2], 7600 nM; in [3], 2400 nM; in assay [4], 1400 nM. The IC50 is 2000 nM in assay [5] and 1100 nM in assay [6].

In the case of `CN(O)C(=O)CCCCCONC(=O)Nc1cccc2ccccc12`, the IC50 in the assay on A2780 came out at 46800 nM; in the assay on CAL-27 [1] it was 43700 nM; in the assay on A2780cisR, 44200 nM; in assay [2] it was 65800 nM; in assay [4], 190000 nM; in assay [6], 204000 nM.

For the molecule `COc1cc(NC(=O)NOCCCCCC(=O)NO)c2nc(OC(C)C)cc(C)c2c1Oc1cccc(C(F)(F)F)c1`, the IC50 with A2780 was determined as 1700 nM; with CAL-27 [1], 3900 nM; in the assay with A2780cisR it was 3600 nM; in [2] it was 2900 nM; in assay [3], 149000 nM; in assay [4] it was 107000 nM. The midpoint of inhibition in assay [6], the IC50, lay at 56000 nM.

With `O=C(CCCCCONC(=O)Nc1cnc2ccccc2c1)NO`, the IC50 with CAL-27 [1] turned out to be 3000 nM; in the assay on A2780cisR it was 11600 nM; in assay [2], 5400 nM; in assay [3], 1100 nM; in assay [4] it was 1300 nM; in assay [5], 900 nM. In addition, the IC50 was 1300 nM in [6]; 189 nM on Histone deacetylase 1; 51.7 nM in [7]; 11200 nM at Histone deacetylase 8; greater than 10000 nM on Histone deacetylase 4.

Consider `CN1CCc2c(c3ccccc3n2Cc2ccc(C(=O)NO)cc2)C1` [TUBASTATIN A], for which the IC50 turned out to be 4600 nM with CAL-27 [1], 10800 nM in assay [2], 16100 nM in [4] and 12100 nM in assay [6]. Further, the “fold change (FC)” value in the assay on CAL-27 [8] is 1.1.

Consider `O=C(CCCCCONC(=O)Nc1ccc2ccccc2c1)NO`, for which the half-maximal inhibitory concentration (IC50) with A2780 was determined as 1400 nM; with CAL-27 [1] it was 1700 nM; in the assay on A2780cisR, 1600 nM; in [2], 2300 nM; in assay [3] it was 5100 nM; in [4], 1000 nM. Besides, the 50% inhibitory concentration (IC50) in [5] came out at 1600 nM; in assay [6], 1000 nM. The Ratio IC50 in the assay listed under Homo sapiens lay within 2 to 3.4.
